PGC1a acetyl inh: lowers PGC1a acetylation signal in U2OS cells | AlphaScreen anti-acetyl-lysine; with virally co-expressed GCN5 acetyltransferase | inhibition, % at 15.6 µM | hit rate 0.17% among 350,000 | AID 651687;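 active = every replicate shows inhibition of at least 40%; inconclusive = mean inhibition at least 40% but some replicate below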
Xi reactivation: activators of X-chromosome reactivation in mouse fibroblasts; XiGFP mouse fibroblasts, % GFP-positive cells imaging, 3 d; cells co-treated with 5-aza-dC sensitizer; scaled so ellipticine positive control = 100%; activation, % at 7.58 µM; hit rate 0.055% among 360,000; AID 743238;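 active = mean normalized replicate activation at least 10% and every replicate at or above 10%; inconclusive = only one of the two criteria met; inactive = mean below 10% and not all replicates reach 10%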
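assay system = SV40-immortalized XiGFP fibroblast cells, line 68-5-11 | buffer or medium = DMEM plus 5-aza-dC sensitizer | doses = single-point pinned compound dosing | times = 3-day compound exposure, then 15 min fixation at room temperature | benchmarks = positive control ellipticine, 6 µM final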
GSIS activator: GLuc luminescence reporter in INS-1E cells, primary screen for activators of glucose-dependent secretion of insulin; INS-1E GLuc reporter insulin secretion, 2-3 h; activation, % at 16.6 µM; hit rate 0.61% among 370,000;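 active = lowest replicate activation of at least 40%, so every replicate reaches that level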
PAX8 reporter: inhibitors of PAX8 transcriptional activity in RMG-I cells. inhibition, % at 12.6 µM. RMG-I TPO-luciferase reporter, SteadyGlo, 24 h. hit rate 1.2% among 360,000;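 active = mean replicate inhibition at least 60% with every replicate also reaching 60%; inconclusive = only one of the two criteria is met; inactive = mean below 60% and not all replicates reaching 60%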;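 note: luciferase light reporting Pax8 driven TPO promoter activity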
EWS-Fli block: EWS/Fli transcriptional activity inhibition | inhibition, % at 12.6 µM | A673 NR0B1-luciferase reporter, viability-normalised | hit rate 0.67% among 350,000;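 active = mean inhibition of at least 50% after viability correction, with every replicate also passing that limit; inconclusive = mean reaches 50% but only one of two replicates passes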;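 note: firefly luciferase signal divided by Alamar Blue viability fluorescence both relative to DMSO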
AF4-AF9 inh: blocks AF4 peptide binding to human AF9; AID 651704; P42568; AlphaScreen, biotin-AF4 peptide binding to FLAG-AF9; hit rate 0.47% among 350,000; inhibition, % at 10 µM;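 active = every replicate reaching a set inhibition limit, whatever the replicate mean, cut at about 25% in these data; inconclusive = mean inhibition reaches that limit but some replicates miss it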
Target sequence (P42568 whole entry, looked up): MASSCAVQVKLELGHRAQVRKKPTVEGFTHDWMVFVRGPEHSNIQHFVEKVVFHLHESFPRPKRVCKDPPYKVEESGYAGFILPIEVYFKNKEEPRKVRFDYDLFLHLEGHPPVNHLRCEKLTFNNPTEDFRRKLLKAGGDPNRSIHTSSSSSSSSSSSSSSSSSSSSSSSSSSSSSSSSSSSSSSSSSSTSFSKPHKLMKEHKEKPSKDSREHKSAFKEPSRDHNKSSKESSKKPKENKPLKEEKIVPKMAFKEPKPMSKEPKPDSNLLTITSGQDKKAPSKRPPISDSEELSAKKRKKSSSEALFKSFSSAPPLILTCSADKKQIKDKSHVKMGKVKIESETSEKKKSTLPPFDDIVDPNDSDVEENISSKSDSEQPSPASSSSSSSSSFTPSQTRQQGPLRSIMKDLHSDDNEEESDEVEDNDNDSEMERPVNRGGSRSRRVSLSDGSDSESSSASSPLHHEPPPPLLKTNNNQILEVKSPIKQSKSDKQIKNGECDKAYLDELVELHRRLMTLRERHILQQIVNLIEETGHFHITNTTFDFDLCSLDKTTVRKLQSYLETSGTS
A number is an active result. Shown are actives, neighbours in structure and some others; about 2.1% of the full set was active somewhere.

For O=C(OCc1ccccc1F)c1cc([N+](=O)[O-])ccc1N1CCOCC1 the results were PGC1a acetyl inh inactive, Xi reactivation inactive, GSIS activator inactive, PAX8 reporter inactive, EWS-Fli block inactive and AF4-AF9 inh inactive.
Screening Nc1nc2ccccc2n1C(=O)c1ccccc1 returned Xi reactivation inactive, GSIS activator inactive, PAX8 reporter inactive, EWS-Fli block 61 and AF4-AF9 inh inactive.
For c1ccc2c(c1)nc(N1CCCCCC1)c1nncn12 the results were Xi reactivation inactive, GSIS activator inactive, PAX8 reporter inactive, EWS-Fli block inactive and AF4-AF9 inh inactive.
For CCOc1ccc(C(=O)O)cn1 the results were PGC1a acetyl inh inactive, GSIS activator inactive, EWS-Fli block inactive and AF4-AF9 inh inactive.
Screening O=C(OCCC12CC3CC(CC(C3)C1)C2)c1ccc(NCc2cc(O)ccc2O)cc1 returned Xi reactivation inactive, GSIS activator inactive, PAX8 reporter inactive, EWS-Fli block 68 and AF4-AF9 inh 28.
Screening Cc1ccc(C(=O)O/N=C(\N)c2ccccn2)c(C)c1 returned Xi reactivation inactive, GSIS activator inactive, EWS-Fli block 77 and AF4-AF9 inh inactive.
`C[C@@H]1CN([C@@H](C)CO)C(=O)c2cc(N(C)C)ccc2O[C@@H]1CN(C)Cc1ccc(-c2ccccc2)cc1` gave PGC1a acetyl inh inactive, Xi reactivation inactive, GSIS activator inactive, PAX8 reporter inactive, EWS-Fli block inactive and AF4-AF9 inh 48.
`COC(=O)c1sc2ccccc2c1NC(=O)c1cccs1` gave PGC1a acetyl inh inactive, GSIS activator 58, EWS-Fli block inactive and AF4-AF9 inh inactive.
Screening CCCCN(C)C1=CC2=CC(=C(C#N)C#N)CCC2CC1 (centres undefined) returned Xi reactivation inconclusive, GSIS activator inactive, PAX8 reporter inactive, EWS-Fli block inactive and AF4-AF9 inh inactive.
Screening CCOc1ncccc1C(=O)Nc1ccc(Cl)cc1 returned PAX8 reporter inactive.
O=C(C[C@H]1C=C[C@@H](NC(=O)C2CCC2)[C@H](CO)O1)NCc1ccccc1Cl was read as PGC1a acetyl inh inactive, Xi reactivation inactive, GSIS activator inactive, PAX8 reporter inactive, EWS-Fli block inactive and AF4-AF9 inh inactive.
CO[C@@H]1CN(C)C(=O)c2ccc(NC(=O)Nc3ccc(Cl)cc3)cc2OC[C@H](C)N(C(=O)Nc2c(C)noc2C)C[C@H]1C was read as PGC1a acetyl inh inactive, Xi reactivation inactive, GSIS activator inactive, PAX8 reporter inactive, EWS-Fli block inactive and AF4-AF9 inh inactive.
Screening C[C@H]1CN([C@@H](C)CO)C(=O)Cc2cc(N(C)C)ccc2O[C@H]1CN(C)Cc1ccc(-c2ccccc2)cc1 returned PGC1a acetyl inh inactive, Xi reactivation inactive, GSIS activator inactive, PAX8 reporter inactive, EWS-Fli block inactive and AF4-AF9 inh 44.2.
CCCCC(=O)Nc1ccc(C(N)=O)cc1 was read as PGC1a acetyl inh inactive and PAX8 reporter inactive.
Screening O=C(c1ccc(F)cc1)N1CC(=O)N2[C@H](CO)[C@@H](c3ccc(/C=C/c4ccccc4)cc3)[C@@H]2C1 returned PGC1a acetyl inh inactive, Xi reactivation inactive, GSIS activator inactive, PAX8 reporter 68.7, EWS-Fli block inactive and AF4-AF9 inh inactive.
Screening COc1ccc(-c2ccc(C#N)c(SCC(=O)NCc3ccco3)n2)cc1OC returned PGC1a acetyl inh inactive, Xi reactivation inconclusive, GSIS activator 51, PAX8 reporter inactive, EWS-Fli block inactive and AF4-AF9 inh inactive.
For O=C(OCC12CC3CC(CC(C3)C1)C2)c1ccc(NCc2cc(O)ccc2O)cc1 the results were Xi reactivation inactive, GSIS activator 157, PAX8 reporter inactive, EWS-Fli block 56 and AF4-AF9 inh inconclusive.
`COc1ccccc1-c1ccc2c(c1)O[C@@H](CN(C)S(=O)(=O)c1ccc(F)cc1)[C@@H](C)CN([C@H](C)CO)S2(=O)=O` gave PGC1a acetyl inh inactive, Xi reactivation inactive, GSIS activator inactive, PAX8 reporter inactive, EWS-Fli block inactive and AF4-AF9 inh inactive.
For Cc1cc(NCCCn2ccnc2)n2nc(-c3ccc(Cl)cc3)cc2n1 the results were Xi reactivation inactive, GSIS activator inactive, PAX8 reporter inactive, EWS-Fli block inactive and AF4-AF9 inh inactive.
For Cc1ccc(C(=O)Nc2ccc3c(c2)OCCO3)cc1 the results were Xi reactivation inactive, GSIS activator inactive, PAX8 reporter inactive, EWS-Fli block 69 and AF4-AF9 inh inactive.
Screening CCOc1ccc(S(=O)(=O)N2CCN=C2c2ccccc2)cc1 returned PGC1a acetyl inh inactive, Xi reactivation inactive, GSIS activator inactive, EWS-Fli block 55 and AF4-AF9 inh inactive.
For C[C@@H]1CN([C@H](C)CO)C(=O)c2cc(Br)cnc2O[C@H]1CN(C)C(=O)C1CCC1 the results were PGC1a acetyl inh inactive, Xi reactivation inactive, GSIS activator inactive and EWS-Fli block inactive.
For CCC(=O)Nc1ccc(NC(=S)NC(=O)c2cc3ccccc3o2)cc1 the results were Xi reactivation inactive, GSIS activator inactive, PAX8 reporter inactive, EWS-Fli block inactive and AF4-AF9 inh inactive.
`COc1ccc(NC(=O)Nc2ccc3c(c2)C(=O)N([C@H](C)CO)C[C@H](C)[C@H](CN(C)C(=O)Nc2ccc4c(c2)OCO4)OCCCC[C@H](C)O3)cc1` gave PGC1a acetyl inh inactive, Xi reactivation inactive, GSIS activator inactive, PAX8 reporter inactive, EWS-Fli block inactive and AF4-AF9 inh inactive.
Cc1ccc(-c2nnc(SCC(=O)Nc3ccccc3N3CCOCC3)o2)cc1 was read as PGC1a acetyl inh inactive and PAX8 reporter inactive.
For COc1ccc(OCC(=O)NNC(=O)c2c(-c3ccccc3Cl)noc2C)cc1 the results were PGC1a acetyl inh 62, Xi reactivation inactive, GSIS activator inactive, PAX8 reporter inactive, EWS-Fli block inactive and AF4-AF9 inh inactive.
Screening CCOc1ncccc1C(=O)Nc1ccccc1F returned PGC1a acetyl inh inactive, Xi reactivation inactive, GSIS activator 76.6, PAX8 reporter inactive, EWS-Fli block inactive and AF4-AF9 inh inactive.
COc1cc(/C=C2\COC/C(=C\c3cc(OC)c(OC)c(OC)c3)C2=O)cc(OC)c1OC was read as Xi reactivation inactive, PAX8 reporter 106, EWS-Fli block 74 and AF4-AF9 inh inactive.
For Cc1sc(NC(=S)NC(=O)CCc2ccccc2)c(C(N)=O)c1C the results were Xi reactivation inactive, GSIS activator inactive, PAX8 reporter 83, EWS-Fli block inactive and AF4-AF9 inh inactive.
`C[C@@H]1CCCCO[C@@H](CN(C)Cc2ccccc2)[C@H](C)CN([C@H](C)CO)C(=O)c2cc(NC(=O)c3ccncc3)ccc2O1` gave PGC1a acetyl inh inactive, Xi reactivation inactive, GSIS activator inactive, PAX8 reporter inactive and AF4-AF9 inh inactive.
`C[C@@H]1CN([C@H](C)CO)S(=O)(=O)c2ccc(-c3ccc(C#N)cc3)cc2O[C@@H]1CN(C)Cc1cccc(F)c1` gave PGC1a acetyl inh inactive, Xi reactivation inactive, GSIS activator inactive, PAX8 reporter 86, EWS-Fli block inactive and AF4-AF9 inh inactive.
Screening Cc1ccc(N2C(=O)c3cccc4c([N+](=O)[O-])ccc(c34)C2=O)c2cccnc12 returned PGC1a acetyl inh inactive, Xi reactivation inactive, GSIS activator inactive, PAX8 reporter inactive, EWS-Fli block inactive and AF4-AF9 inh inactive.
